According to paper PMC12679438 (RSC Advances, 2025):
“Also recorded” adds a separate entry of the source. Read-outs that look alike come from different tables or passages of the source.

Experiments:
[1] = tested on: A549; assay: MTS cytotoxicity assay, 72 h, A549; assay type: cell-based, human; details: read-out: IC50 A549
Method in brief: (§1)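 Human lines were kept at 37 °C, 5% CO2 in recommended medium plus 10% FCS, penicillin–streptomycin, 2 mM glutamine, 1 mM bicarbonate, 1 mM pyruvate and 20 mM HEPES, and were mycoplasma-tested biweekly. Cells were exposed to test compound for 72 h on a robotic screening platform, then read by MTS. DMSO-treated cells were the negative control. IC50 came from dose–response curves, mean of ≥6 replicates.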

[2] = tested on: HCT116; assay: MTS cytotoxicity assay, 72 h, HCT116; assay type: cell-based, human; details: read-out: IC50 HCT116
Method in brief: as §1

[3] = tested on: HCT116-p53; assay: MTS cytotoxicity assay, 72 h, HCT116-p53; assay type: cell-based, human
Method in brief: as §1

[4] = tested on: U2OS; assay: MTS cytotoxicity assay, 72 h, U2OS; assay type: cell-based, human
Method in brief: as §1

[5] = tested on: RAMOS; assay: MTS cytotoxicity assay, 72 h, RAMOS; assay type: cell-based, human
Method in brief: as §1

[6] = tested on: K562; assay: MTS cytotoxicity assay, 72 h, K562; assay type: cell-based, human; details: read-out: IC50 K562
Method in brief: as §1

[7] = tested on: Jurkat; assay: MTS cytotoxicity assay, 72 h, Jurkat; assay type: cell-based, human
Method in brief: as §1

[8] = tested on: CCRF-CEM; assay: MTS cytotoxicity assay, 72 h, CCRF-CEM; assay type: cell-based, human
Method in brief: as §1

[9] = tested on: BJ; assay: MTS cytotoxicity assay, 72 h, BJ fibroblasts; assay type: cell-based, human
Method in brief: as §1

[10] = tested on: MRC-5; assay: MTS cytotoxicity assay, 72 h, MRC-5 fibroblasts; assay type: cell-based, human; details: read-out: IC50 MRC-5
Method in brief: as §1

[11] = MTS cytotoxicity assay, statements over groups of cell lines of the panel; assay type: cell-based, human; details: human
Method in brief: as §1

[12] = target: T1, Recombinant ITK (Homo sapiens, UniProt Q08881); assay: In vitro biochemical kinase assay
T1 sequence (Q08881 1-620): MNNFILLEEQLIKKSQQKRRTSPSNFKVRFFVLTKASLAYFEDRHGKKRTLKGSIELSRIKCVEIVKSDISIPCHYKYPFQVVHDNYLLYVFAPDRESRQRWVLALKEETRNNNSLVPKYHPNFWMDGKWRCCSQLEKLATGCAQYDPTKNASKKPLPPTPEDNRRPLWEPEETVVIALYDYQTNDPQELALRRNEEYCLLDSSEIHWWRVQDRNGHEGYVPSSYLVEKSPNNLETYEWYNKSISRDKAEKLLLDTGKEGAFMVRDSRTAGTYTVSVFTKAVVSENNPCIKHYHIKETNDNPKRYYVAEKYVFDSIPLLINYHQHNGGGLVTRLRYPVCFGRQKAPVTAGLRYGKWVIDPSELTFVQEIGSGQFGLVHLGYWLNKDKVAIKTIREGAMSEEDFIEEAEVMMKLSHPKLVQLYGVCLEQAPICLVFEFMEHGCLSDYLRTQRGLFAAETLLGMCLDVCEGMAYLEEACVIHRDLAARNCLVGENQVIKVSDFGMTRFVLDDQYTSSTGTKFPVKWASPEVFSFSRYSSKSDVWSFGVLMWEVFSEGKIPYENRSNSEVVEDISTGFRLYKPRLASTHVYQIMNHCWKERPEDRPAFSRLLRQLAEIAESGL

[13] = target: Recombinant BTK (Homo sapiens, UniProt Q06187); assay: In vitro biochemical kinase assay
[14] = tested on: p-ITK (Tyr551/Tyr511); assay: Western blot of ITK phosphorylation in PHA-stimulated Jurkat cells; assay type: cell-based, human
Method in brief: (§2)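 Jurkat cells at 0.5 × 10^6 per mL were stimulated with PHA 5 µg per mL in RPMI/10% FCS for 15 min, then given test compound at 10, 2.25 or 0.62 µM for 24 h. Controls were 0.1% DMSO and unstimulated cells. RIPA lysates (30 µg) were run on 10% SDS-PAGE and probed for p-ITK/BTK (Tyr551/Tyr511), ITK, p-ERK1/2 (Thr202/Tyr204), ERK1/2 and GAPDH using fluorescent secondaries. Phospho/total ratios were normalised to GAPDH.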

[15] = tested on: p-ERK1/2 (Thr202/Tyr204); assay: Western blot of ERK1/2 phosphorylation in PHA-stimulated Jurkat cells; assay type: cell-based, human
Method in brief: as §2

[16] = tested on: panel of human cell lines; assay: MTS cytotoxicity assay, statements over groups of cell lines of the panel; assay type: cell-based; details: for IC50: Homo sapiens, 72 h, read-out: IC50 across all tested cell lines
Method in brief: as §1

[17] = tested on: malignant T-cell lines; details: cited from earlier work
[18] = Homo sapiens, read-out: IC50 HCT116-p53
[19] = Homo sapiens, U2OS, read-out: IC50 U2OS
[20] = Homo sapiens, Ramos, read-out: IC50 RAMOS
[21] = Homo sapiens, Jurkat, read-out: IC50 Jurkat
[22] = Homo sapiens, CCRF-CEM, read-out: IC50 CCRF-CEM
[23] = Homo sapiens, BJ, read-out: IC50 BJ
[24] = BJ and MRC-5 non-cancerous fibroblast cell lines
[25] = ITK/BTK null, MTS, 72 h, mean of ≥6 replicates

Chain of Recombinant BTK (Q06187 whole entry): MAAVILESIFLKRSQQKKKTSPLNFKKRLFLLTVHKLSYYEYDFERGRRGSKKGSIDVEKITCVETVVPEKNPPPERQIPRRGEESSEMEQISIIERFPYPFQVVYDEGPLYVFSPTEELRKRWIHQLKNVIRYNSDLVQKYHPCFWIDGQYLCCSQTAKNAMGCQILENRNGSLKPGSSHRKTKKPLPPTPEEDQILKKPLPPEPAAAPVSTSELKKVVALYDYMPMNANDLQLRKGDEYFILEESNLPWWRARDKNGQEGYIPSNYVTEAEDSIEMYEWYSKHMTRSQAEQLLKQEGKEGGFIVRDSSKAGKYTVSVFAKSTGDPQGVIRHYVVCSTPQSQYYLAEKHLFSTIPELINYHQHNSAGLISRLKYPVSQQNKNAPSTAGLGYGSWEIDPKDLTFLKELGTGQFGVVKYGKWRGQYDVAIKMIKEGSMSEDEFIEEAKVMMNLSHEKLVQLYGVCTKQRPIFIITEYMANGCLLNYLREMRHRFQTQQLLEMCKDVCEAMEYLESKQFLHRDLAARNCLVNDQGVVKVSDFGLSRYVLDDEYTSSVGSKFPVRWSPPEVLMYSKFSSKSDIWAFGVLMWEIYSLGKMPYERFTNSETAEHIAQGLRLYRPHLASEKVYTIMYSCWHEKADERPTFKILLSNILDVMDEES

| Compound | IC50 ([1]; Homo sapiens, A549, 72 h) | IC50 ([2]; Homo sapiens, HCT-116, 72 h) | IC50 [3, 18] | IC50 [4, 19] | IC50 [5, 20] | IC50 ([6]; Homo sapiens, K562, 72 h) | IC50 [7, 21] | IC50 [8, 22] | IC50 [9, 23] | IC50 ([10]; Homo sapiens, MRC5, 72 h) | IC50 [16] | other results |
| --- | --- | --- | --- | --- | --- | --- | --- | --- | --- | --- | --- | --- |
| O=C(c1ccc(F)cc1)C1CN(c2cc(-c3ccncc3)n[nH]c2=O)C1 [Compound 52, 4-(3-(4-fluorobenzoyl)azetidin-1-yl)-6-(pyridin-4-yl)pyridazin-3(2H)-one] | > 50 µM | > 50 µM | > 50 µM | > 50 µM | 13.2 µM | > 50 µM | 20.7 µM | > 50 µM | > 50 µM | > 50 µM | – | IC50 at 72 h ([11]; A549, HCT116, HCT116-p53 and U2OS ITK-null cancer cell lines): > 50 µM; IC50 at 72 h [11, 24]: > 50 µM |
| O=C(Nc1ccccc1)C1CN(c2cc(-c3cccc(F)c3)n[nH]c2=O)C1 [Compound 9, 1-(6-(3-fluorophenyl)-3-oxo-2,3-dihydropyridazin-4-yl)-N-phenylazetidine-3-carboxamide] | > 50 µM | > 50 µM | > 50 µM | > 50 µM | 9.58 µM | > 50 µM | 37.6 µM | 19.5 µM | > 50 µM | 43.2 µM | – | IC50 [12]: 0.87 µM; BTK inhibition (in words) ([13]; ADP-Glo, 0–10 µM range): no measurable BTK inhibition; also recorded: no BTK inhibitory effect was observed; also recorded: absence of BTK activity; total ITK level ([14]; PHA-stimulated Jurkat cells, 10 µM, 24 h): modest reduction; p-ITK (Tyr551/Tyr511) level ([14]; PHA-stimulated Jurkat cells, 10, 2.25, 0.62 µM for 24 h): reduced phosphorylation; also recorded: concentration-dependent decrease; also recorded: concentration-dependent significant reduction; p-ITK/ITK ratio (densitometry) ([14]; all concentrations tested, normalized to GAPDH): significant reduction; p-ERK1/2 (Thr202/Tyr204) level ([15]; PHA-stimulated Jurkat cells, 10 µM (highest concentration), 24 h): reduced phosphorylation; also recorded: significant decrease; p-ERK/ERK ratio (densitometry) ([15]; highest tested concentration, normalized to GAPDH): significant decrease; IC50 at 72 h [11, 24]: > 50 µM; IC50 / cytotoxicity in non-ITK/BTK (ITK-null) cancer lines ([16]; A549, HCT116, HCT116-p53, U2OS, stated together in the text): inactive; IC50 / cytotoxicity in fibroblast cells ([16]; non-cancerous fibroblasts (BJ, MRC-5), stated together in the text): inactive |
| 1-(6-(3,5-difluorophenyl)-3-oxo-2,3-dihydropyridazin-4-yl)-N-(furan-2-ylmethyl)azetidine-3-carboxamide [Compound 22] | – | – | – | – | – | – | – | – | – | – | – | IC50 [1, 25]: > 50 µM; IC50 [2, 25]: 40.3 µM; IC50 ([3]; read-out: IC50 HCT116-p53, ITK/BTK null, MTS, mean of ≥6 replicates): 41.2 µM; IC50 ([4]; read-out: IC50 U2OS, ITK/BTK null, MTS, mean of ≥6 replicates): 36.2 µM; IC50 ([5]; read-out: IC50 RAMOS, BTK positive, MTS, mean of ≥6 replicates): 22.3 µM; IC50 ([6]; BTK positive, MTS, 72 h, mean of ≥6 replicates): 21.4 µM; IC50 ([7]; read-out: IC50 Jurkat, ITK positive, MTS, mean of ≥6 replicates): 11.2 µM; IC50 ([8]; read-out: IC50 CCRF-CEM, ITK positive, MTS, mean of ≥6 replicates): 18.5 µM; IC50 ([9]; read-out: IC50 BJ, Non-cancer fibroblasts, MTS, mean of ≥6 replicates): > 50 µM; IC50 ([10]; Non-cancer fibroblasts, MTS, 72 h, mean of ≥6 replicates): > 50 µM; BTK inhibition (in words) ([13]; ADP-Glo, 0–10 µM range): partial BTK inhibition; also recorded: partial activity against BTK; maximal inhibition of BTK ([13]; at 10 µM): ≤ 50%; IC50 ([13]; read-out: IC50 BTK activity, ADP-Glo, 0–10 µM range): > 10 µM |
| C=CC(=O)N1CCC[C@@H](n2nc(-c3ccc(Oc4ccccc4)cc3)c3c(N)ncnc32)C1 [ibrutinib, reference compound] | – | – | – | – | – | – | – | – | – | – | – | inhibition of ITK activity (assay validation) ([12]; ibrutinib 100 µM, vs. DMSO control): significant inhibition |
| O=C(Nc1ccccc1)C1CN(c2cc(-c3ccncc3)n[nH]c2=O)C1 [Compound 7, 1-(3-oxo-6-(pyridin-4-yl)-2,3-dihydropyridazin-4-yl)-N-phenylazetidine-3-carboxamide] | > 50 µM | > 50 µM | > 50 µM | > 50 µM | > 50 µM | > 50 µM | > 50 µM | > 50 µM | > 50 µM | > 50 µM | > 50 µM | – |
| COc1cc(C)c(Sc2cnc(NC(=O)c3ccc(CNC(C)C(C)(C)C)cc3)s2)cc1C(=O)N1CCN(C(C)=O)CC1 (centres unmarked) [BMS-509744] | – | – | – | – | – | – | – | – | – | – | – | effect in malignant T-cell lines [17]: induced pro-apoptotic signaling and G2/M cell cycle arrest |
| O=C(Nc1ccccc1)C1CN(c2cc(-c3ccccc3)n[nH]c2=O)C1 [Compound 8, 1-(3-oxo-6-phenyl-2,3-dihydropyridazin-4-yl)-N-phenylazetidine-3-carboxamide] | > 50 µM | > 50 µM | > 50 µM | > 50 µM | > 50 µM | > 50 µM | > 50 µM | > 50 µM | > 50 µM | > 50 µM | > 50 µM | – |
| COc1ccc(-c2cc(N3CC(C(=O)NCC(F)(F)F)C3)c(=O)[nH]n2)cc1 [Compound 37, 1-(6-(4-methoxyphenyl)-3-oxo-2,3-dihydropyridazin-4-yl)-N-(2,2,2-trifluoroethyl)azetidine-3-carboxamide] | > 50 µM | > 50 µM | > 50 µM | > 50 µM | > 50 µM | > 50 µM | > 50 µM | > 50 µM | > 50 µM | > 50 µM | > 50 µM | – |
